Data on 1 molecule can be found in ChEMBL document CHEMBL4229344 (Eur J Med Chem, 2018).

Series [1] has as its system NCI-H1703. In words: Induction of apoptosis in human NCI-H1703 cells assessed as cleaved PARP expression level after 72 hrs in presence of PDGF-AA by Western blot analysis. Type of series: functional, cell-based. An outline of the steps:
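Cells exposed to compound or DMSO for the stated periods, then lysed and immunoblotted for PARP and caspase-3 cleavage, with β-actin as loading control. NCI-H1703 stimulation used PDGF AA at 100 ng/mL.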
A general note: In western blotting, separated proteins are transferred to a membrane and probed.

Series [2] concerns the target BDNF/NT-3 growth factors receptor (Homo sapiens) (UniProt Q16620). In words: Binding affinity to wild-type human partial length TRKB (Q547 to G838 residues) expressed in mammalian expression system assessed as residual binding level at 1 uM by Kinomescan method relative to control.
Series [3] addresses Mitogen-activated protein kinase 7 (Homo sapiens) (UniProt Q13164). In words: Binding affinity to wild-type human partial length ERK5 (M1 to A409 residues) expressed in bacterial expression system assessed as residual binding level at 1 uM by Kinomescan method relative to control. In short, it runs like this:
(§1)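 Kinome-wide competition binding screen against a panel of 468 purified kinases/mutants, with the test compound at a single concentration of 1 μM. Read-out is the relative binding activity of each kinase in the presence of compound.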

Series [4] deals with Serine/threonine-protein kinase PLK4 (Homo sapiens) (UniProt O00444). In words: Binding affinity to wild-type human partial length PLK4 (M1 to S273 residues) expressed in mammalian expression system assessed as residual binding level at 1 uM by Kinomescan method relative to control.
In series [5] the target is Ribosomal protein S6 kinase alpha-3 (Homo sapiens) (UniProt P51812). In words: Binding affinity to wild-type human partial length C-terminal RSK2 kinase domain 2 (V402 to S715 residues) expressed in mammalian expression system assessed as residual binding level at 1 uM by Kinomescan method relative to control.
For series [6], the target named is Receptor-type tyrosine-protein kinase FLT3 (Homo sapiens) (UniProt P36888). In words: Binding affinity to wild-type human partial length FLT3 (V592 to Y969 residues) expressed in bacterial expression system assessed as residual binding level at 1 uM by Kinomescan method relative to control.
The target in series [7] is Non-receptor tyrosine-protein kinase TYK2 (Homo sapiens) (UniProt P29597). The experiment in a line: Binding affinity to wild-type human partial length TYK2 JH2 pseudokinase domain (G556 to D888 residues) expressed in mammalian expression system assessed as residual binding level at 1 uM by Kinomescan method relative to control.
The target in series [8] is Discoidin domain-containing receptor 2 (Homo sapiens) (UniProt Q16832). The experiment in a line: Binding affinity to wild-type human partial length DDR2 (V555 to E855 residues) expressed in mammalian expression system assessed as residual binding level at 1 uM by Kinomescan method relative to control. An outline of the steps: as §1
In series [9] the target is Platelet-derived growth factor receptor beta (Homo sapiens, UniProt P09619). The experiment in a line: Inhibition of TEL-fused PDGFRbeta (unknown origin) expressed in mouse BA/F3 cells assessed as growth inhibition after 72 hrs by CellTiter-Glo or CCK-8 assay. Type of series: cell-based. In short, it runs like this: (§2)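 Parental BaF3 or IL-3-independent TEL-kinase BaF3 lines, made by retroviral infection and puromycin selection, grown in RPMI 1640 with 10% FBS. Cells seeded at 1–3 × 10^4 cells/mL with serial compound concentrations for 72 h. Viability read by CellTiter-Glo luminescence or CCK-8 absorbance at 450/655 nm and normalised to DMSO. GI50 obtained by triplicate testing with linear regression. Selectivity is the ratio of the two GI50 values.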

The target in series [10] is Dual specificity tyrosine-phosphorylation-regulated kinase 2 (Homo sapiens) (UniProt Q92630). The experiment in a line: Binding affinity to wild-type human full length DYRK2 (M1 to S528 residues) expressed in mammalian expression system assessed as residual binding level at 1 uM by Kinomescan method relative to control. In short, it runs like this:
(§3)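 Single-concentration (1 μM) competition-binding screen run by KINOMEscan against a panel of 468 purified kinases and mutants. The read-out is the relative binding activity of the test compound to each kinase.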

Series [11] is described as follows: Cytotoxicity against mouse BA/F3 cells after 72 hrs by CellTiter-Glo or CCK-8 assay. Type of series: cell-based, BaF3. In short, it runs like this: as §2
In general terms: Cellular ATP, detected with luciferase, serves as a proxy for viable cell number.

Series [12] deals with Tyrosine-protein kinase Fes/Fps (Homo sapiens) (UniProt P07332). The experiment in a line: Binding affinity to wild-type human partial length FES (I527 to R822 residues) expressed in bacterial expression system assessed as residual binding level at 1 uM by Kinomescan method relative to control.
The target in series [13] is Mitogen-activated protein kinase 1 (Homo sapiens) (UniProt P28482). The experiment in a line: Binding affinity to wild-type human full length ERK2 (M1 to S360 residues) expressed in bacterial expression system assessed as residual binding level at 1 uM by Kinomescan method relative to control. In short, it runs like this:
(§4)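 KINOMEscan competition binding against 468 purified kinases/mutants, test compound at 1 µM; residual binding relative to control.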

In series [14] the test system is NCI-H1703. In words: Cell cycle arrest in human NCI-H1703 cells assessed as accumulation at G0/G1 phase after 72 hrs by propidium iodide/RNase staining-based flow cytometric analysis. Type of series: functional. An outline of the steps:
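Cells treated with compound or DMSO for the stated periods, fixed overnight in 70% cold ethanol at −20 °C, stained with PI/RNase buffer, then analysed by flow cytometry for cell-cycle distribution. For NCI-H1703 stimulation, PDGF AA was used at 100 ng/mL.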
(In flow cytometry, cells or beads pass a laser one at a time.)

The target of series [15] is Membrane-associated tyrosine- and threonine-specific cdc2-inhibitory kinase (Homo sapiens) (UniProt Q99640). In words: Binding affinity to wild-type human partial length PKMYT1 (A88 to G366 residues) expressed in bacterial expression system assessed as residual binding level at 1 uM by Kinomescan method relative to control. An outline of the steps:
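KINOMEscan competition binding against a panel of 468 purified kinases/mutants, compound tested at 1 μM; readout is relative binding activity versus control.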

The target in series [16] is Ephrin type-B receptor 3 (Homo sapiens) (UniProt P54753). The experiment in a line: Binding affinity to wild-type human partial length EPHB3 (Q599 to T928 residues) expressed in bacterial expression system assessed as residual binding level at 1 uM by Kinomescan method relative to control. An outline of the steps:
as §1

The target in series [17] is Megakaryocyte-associated tyrosine-protein kinase (Homo sapiens) (UniProt P42679). The experiment in a line: Binding affinity to wild-type human full length CTK (M43 to P508 residues) expressed in mammalian expression system assessed as residual binding level at 1 uM by Kinomescan method relative to control. An outline of the steps: as §3
Series [18] deals with Serine/threonine-protein kinase SIK2 (Homo sapiens) (UniProt Q9H0K1). The experiment in a line: Binding affinity to wild-type human full length SIK2 (M1 to N926 residues) expressed in bacterial expression system assessed as residual binding level at 1 uM by Kinomescan method relative to control. In short, it runs like this: as §4
Series [19] addresses Tyrosine-protein kinase JAK1 (Homo sapiens) (UniProt P23458). In words: Binding affinity to wild-type human partial length JAK1 JH1 catalytic domain (V856 to K1154 residues) expressed in bacterial expression system assessed as residual binding level at 1 uM by Kinomescan method relative to control.
For series [20], the target named is Casein kinase I isoform delta (Homo sapiens) (UniProt P48730). In words: Binding affinity to wild-type human full length CSNK1D (M1 to K409 residues) expressed in bacterial expression system assessed as residual binding level at 1 uM by Kinomescan method relative to control. An outline of the steps: as §3

Structures are written as SMILES. The source made the active and inactive calls. The calls are words filed in the database; no cut-off is given here.

Sequence of Receptor-type tyrosine-protein kinase FLT3 (Homo sapiens) (P36888 whole entry, the tested form may be a part): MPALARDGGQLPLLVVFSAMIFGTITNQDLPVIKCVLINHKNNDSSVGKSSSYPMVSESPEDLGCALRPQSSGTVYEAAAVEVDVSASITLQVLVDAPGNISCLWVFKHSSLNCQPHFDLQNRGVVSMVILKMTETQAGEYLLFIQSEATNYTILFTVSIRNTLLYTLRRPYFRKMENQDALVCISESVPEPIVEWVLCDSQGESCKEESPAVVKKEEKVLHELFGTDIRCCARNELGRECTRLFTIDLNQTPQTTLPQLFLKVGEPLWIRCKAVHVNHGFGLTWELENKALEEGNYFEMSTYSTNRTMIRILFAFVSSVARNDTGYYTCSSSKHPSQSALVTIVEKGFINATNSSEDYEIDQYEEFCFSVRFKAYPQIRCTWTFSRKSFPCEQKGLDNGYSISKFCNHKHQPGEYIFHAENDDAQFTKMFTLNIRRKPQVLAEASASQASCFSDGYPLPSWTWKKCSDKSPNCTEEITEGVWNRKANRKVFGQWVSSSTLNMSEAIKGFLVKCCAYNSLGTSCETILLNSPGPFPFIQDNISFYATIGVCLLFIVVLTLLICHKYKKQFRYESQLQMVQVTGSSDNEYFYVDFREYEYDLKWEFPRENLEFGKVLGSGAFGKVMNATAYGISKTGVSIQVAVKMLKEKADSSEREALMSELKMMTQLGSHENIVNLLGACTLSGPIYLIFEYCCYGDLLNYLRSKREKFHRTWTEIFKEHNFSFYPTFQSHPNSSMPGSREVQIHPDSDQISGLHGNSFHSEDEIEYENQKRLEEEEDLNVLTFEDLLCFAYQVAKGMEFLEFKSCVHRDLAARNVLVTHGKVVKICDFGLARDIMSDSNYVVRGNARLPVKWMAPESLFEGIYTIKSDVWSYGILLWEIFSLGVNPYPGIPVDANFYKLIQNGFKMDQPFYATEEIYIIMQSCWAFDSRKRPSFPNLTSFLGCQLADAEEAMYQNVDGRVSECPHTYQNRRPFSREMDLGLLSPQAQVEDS
Sequence of Mitogen-activated protein kinase 1 (Homo sapiens) (P28482 whole entry, the tested form may be a part): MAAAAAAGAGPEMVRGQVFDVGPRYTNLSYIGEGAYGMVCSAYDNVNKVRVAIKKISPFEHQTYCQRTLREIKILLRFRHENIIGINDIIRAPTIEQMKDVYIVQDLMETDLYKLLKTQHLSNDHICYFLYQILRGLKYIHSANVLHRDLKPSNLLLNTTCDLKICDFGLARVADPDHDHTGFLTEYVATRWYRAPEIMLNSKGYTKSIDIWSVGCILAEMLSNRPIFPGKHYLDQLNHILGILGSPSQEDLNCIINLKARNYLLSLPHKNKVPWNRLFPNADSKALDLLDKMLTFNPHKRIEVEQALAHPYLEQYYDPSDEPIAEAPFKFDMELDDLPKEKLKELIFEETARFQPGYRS
Sequence of Discoidin domain-containing receptor 2 (Homo sapiens) (Q16832 whole entry, the tested form may be a part): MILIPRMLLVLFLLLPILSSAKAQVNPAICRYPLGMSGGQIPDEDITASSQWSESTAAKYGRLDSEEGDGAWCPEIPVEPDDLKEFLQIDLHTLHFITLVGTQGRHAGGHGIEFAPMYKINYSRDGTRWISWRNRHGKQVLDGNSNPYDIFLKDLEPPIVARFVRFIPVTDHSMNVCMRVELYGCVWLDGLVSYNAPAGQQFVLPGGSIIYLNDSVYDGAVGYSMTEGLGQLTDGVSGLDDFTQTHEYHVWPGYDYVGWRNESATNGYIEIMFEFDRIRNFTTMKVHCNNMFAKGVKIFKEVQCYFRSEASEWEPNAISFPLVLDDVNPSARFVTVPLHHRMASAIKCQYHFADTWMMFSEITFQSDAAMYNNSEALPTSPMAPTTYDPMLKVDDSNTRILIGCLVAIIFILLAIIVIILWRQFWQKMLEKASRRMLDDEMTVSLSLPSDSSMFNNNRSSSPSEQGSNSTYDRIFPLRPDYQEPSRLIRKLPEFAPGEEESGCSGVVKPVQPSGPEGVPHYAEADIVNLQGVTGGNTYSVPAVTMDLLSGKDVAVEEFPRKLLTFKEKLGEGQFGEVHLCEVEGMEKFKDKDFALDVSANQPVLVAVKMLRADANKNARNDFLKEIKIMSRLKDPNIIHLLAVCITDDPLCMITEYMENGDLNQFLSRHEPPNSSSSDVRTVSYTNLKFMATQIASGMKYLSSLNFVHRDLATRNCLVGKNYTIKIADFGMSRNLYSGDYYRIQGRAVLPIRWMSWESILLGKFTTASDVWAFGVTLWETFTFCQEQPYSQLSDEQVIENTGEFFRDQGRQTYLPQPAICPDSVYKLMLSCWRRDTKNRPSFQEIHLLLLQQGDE
Sequence of Ephrin type-B receptor 3 (Homo sapiens) (P54753 whole entry, the tested form may be a part): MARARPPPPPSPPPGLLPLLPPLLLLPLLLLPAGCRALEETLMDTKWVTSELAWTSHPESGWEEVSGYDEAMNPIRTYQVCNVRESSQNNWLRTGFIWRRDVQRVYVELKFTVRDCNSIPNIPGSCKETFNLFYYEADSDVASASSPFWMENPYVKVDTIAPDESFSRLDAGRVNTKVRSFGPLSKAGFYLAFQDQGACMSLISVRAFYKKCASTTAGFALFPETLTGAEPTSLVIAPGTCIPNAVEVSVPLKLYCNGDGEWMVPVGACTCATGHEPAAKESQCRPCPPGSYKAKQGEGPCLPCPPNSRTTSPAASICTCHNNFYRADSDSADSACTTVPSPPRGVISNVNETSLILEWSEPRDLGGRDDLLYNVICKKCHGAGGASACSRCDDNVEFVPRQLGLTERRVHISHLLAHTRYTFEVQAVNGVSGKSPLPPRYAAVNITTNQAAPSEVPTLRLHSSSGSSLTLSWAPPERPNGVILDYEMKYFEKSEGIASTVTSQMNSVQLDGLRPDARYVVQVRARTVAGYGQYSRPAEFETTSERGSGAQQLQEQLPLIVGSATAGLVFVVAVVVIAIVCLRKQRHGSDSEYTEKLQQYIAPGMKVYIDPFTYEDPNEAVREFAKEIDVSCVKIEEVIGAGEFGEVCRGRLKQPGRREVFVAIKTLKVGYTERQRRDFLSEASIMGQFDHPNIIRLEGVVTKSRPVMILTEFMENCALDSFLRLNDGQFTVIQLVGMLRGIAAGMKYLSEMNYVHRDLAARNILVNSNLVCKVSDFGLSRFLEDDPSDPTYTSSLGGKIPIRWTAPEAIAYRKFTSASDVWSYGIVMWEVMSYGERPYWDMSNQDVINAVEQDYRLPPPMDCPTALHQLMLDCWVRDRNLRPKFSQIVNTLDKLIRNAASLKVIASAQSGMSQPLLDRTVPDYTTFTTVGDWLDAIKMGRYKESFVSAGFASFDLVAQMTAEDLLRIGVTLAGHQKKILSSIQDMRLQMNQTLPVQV
Sequence of Tyrosine-protein kinase Fes/Fps (Homo sapiens) (P07332 whole entry, the tested form may be a part): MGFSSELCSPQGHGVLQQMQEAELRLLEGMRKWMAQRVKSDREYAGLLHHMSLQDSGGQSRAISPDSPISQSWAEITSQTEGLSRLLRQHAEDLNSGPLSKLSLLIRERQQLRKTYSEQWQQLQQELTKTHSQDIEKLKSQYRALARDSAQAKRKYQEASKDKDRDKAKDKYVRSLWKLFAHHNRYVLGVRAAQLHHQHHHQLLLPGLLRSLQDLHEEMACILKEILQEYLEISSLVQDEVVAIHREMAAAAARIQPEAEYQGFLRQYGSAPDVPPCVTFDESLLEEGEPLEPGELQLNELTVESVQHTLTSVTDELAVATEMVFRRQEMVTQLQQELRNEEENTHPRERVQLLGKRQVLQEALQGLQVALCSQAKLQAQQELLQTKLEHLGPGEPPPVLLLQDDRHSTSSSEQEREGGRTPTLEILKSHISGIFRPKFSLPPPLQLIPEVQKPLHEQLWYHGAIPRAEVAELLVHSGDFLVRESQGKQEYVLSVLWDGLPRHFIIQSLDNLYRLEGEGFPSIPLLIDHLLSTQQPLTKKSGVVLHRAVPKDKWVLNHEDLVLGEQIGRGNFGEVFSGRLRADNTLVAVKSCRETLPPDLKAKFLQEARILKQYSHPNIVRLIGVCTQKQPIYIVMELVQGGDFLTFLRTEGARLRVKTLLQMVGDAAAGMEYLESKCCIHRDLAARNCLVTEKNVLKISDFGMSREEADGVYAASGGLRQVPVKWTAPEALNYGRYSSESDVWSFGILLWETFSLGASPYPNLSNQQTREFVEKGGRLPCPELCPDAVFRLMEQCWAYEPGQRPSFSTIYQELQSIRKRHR
Sequence of Mitogen-activated protein kinase 7 (Homo sapiens) (Q13164 2-816 limits assumed): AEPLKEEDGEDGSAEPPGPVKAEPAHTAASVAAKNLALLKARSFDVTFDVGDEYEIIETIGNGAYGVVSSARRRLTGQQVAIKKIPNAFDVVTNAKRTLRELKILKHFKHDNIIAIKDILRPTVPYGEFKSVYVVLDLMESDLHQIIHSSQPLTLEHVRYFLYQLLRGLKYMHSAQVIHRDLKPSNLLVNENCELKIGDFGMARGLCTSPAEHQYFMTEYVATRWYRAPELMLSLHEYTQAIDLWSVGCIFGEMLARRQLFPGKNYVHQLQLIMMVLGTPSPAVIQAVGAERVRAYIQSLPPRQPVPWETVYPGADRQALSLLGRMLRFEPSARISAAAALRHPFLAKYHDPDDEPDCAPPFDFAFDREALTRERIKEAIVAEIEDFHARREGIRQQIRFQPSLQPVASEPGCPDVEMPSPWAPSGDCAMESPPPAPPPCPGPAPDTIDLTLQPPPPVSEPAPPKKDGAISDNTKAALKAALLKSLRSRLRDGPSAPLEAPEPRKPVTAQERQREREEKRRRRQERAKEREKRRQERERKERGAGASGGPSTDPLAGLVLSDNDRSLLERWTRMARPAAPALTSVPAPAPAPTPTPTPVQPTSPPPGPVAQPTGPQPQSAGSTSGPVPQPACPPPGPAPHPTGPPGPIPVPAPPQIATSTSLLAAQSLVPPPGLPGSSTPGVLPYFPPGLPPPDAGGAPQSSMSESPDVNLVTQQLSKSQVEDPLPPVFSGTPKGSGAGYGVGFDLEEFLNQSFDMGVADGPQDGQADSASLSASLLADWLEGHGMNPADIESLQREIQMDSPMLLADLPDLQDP

In general, GI50 refers to the concentration at which growth is held to half of that of the control. On to `Cc1ccc(NC(=O)c2ccc(CN(CCN(C)C)C(=O)c3cccnc3)cc2)cc1Nc1nccc(-c2cccnc2)n1`, for which the outcome in [1] was Active. The Activity was found to be 100% in [2]; 84% in [3]; 88% in series [4]; 100% in series [5]; 89% in series [6]; 91% in series [7]. The Activity in series [8] is 33%; in series [10], 100%; in [12], 85%; in [13], 83%; in series [14] it was “Dose-dependent effect”; in [15] it was 84%. Also, the Activity in series [16] is 94%; in series [17], 90%; in series [18] it was 87%; in [19], 100%; in series [20] it was 95%. Moreover, in series [9], the 50% growth inhibitory concentration (GI50) was 2900 nM. For the same molecule, the GI50 at 72 h in series [11] was over 10000 nM.
